According to ChEMBL document CHEMBL1166003, “Triterpene glycosides from Curculigo orchioides and their cytotoxic activity” (J Nat Prod, 2010):
pIC50: −log10 of the molar value. Active and inactive are the calls of the source. The calls are words filed in the database; no cut-off is given here.

Tests used:
HL-60 [1] = test: Cytotoxicity against human HL60 cells at 20 uM after 72 hrs by MTT assay; format: functional, cell-based
OVCAR-8 = test: Growth inhibition of human OVCAR8 cells after 48 hrs by SRB assay; format: functional; conditions: OVCAR-8, 48 h
In short: (§1)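 Part of a 39-line human cancer cell panel, run by a modified NCI method. Cells were plated at suitable density in RPMI 1640 with 5% FBS and left to attach overnight before compound addition. Read-out was GI50.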

[2] = Growth inhibition of human HBC4 cells after 48 hrs by SRB assay; format: functional; conditions: HBC4, 48 h; in short: as §1
HL-60 [3] = test: Cytotoxicity against human HL60 cells after 72 hrs by MTT assay; format: functional, cell-based; conditions: HL-60, 72 h
In short: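 HL-60 (JCRB 0085) kept in RPMI 1640 with 10% heat-inactivated FBS, penicillin/streptomycin, 37 °C, 5% CO2. Seeded at 4 × 10^4 cells/mL, preincubated 24 h, then dosed from EtOH-H2O (1:1) to final 0.01-20 µg/mL; vehicle-only controls. After 72 h, modified MTT read-out: MTT 4 h, centrifugation, formazan dissolved in DMSO, A550. Triplicate; IC50 taken as 50% reduction of viable cells.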

MKN-74 = test: Growth inhibition of human MKN74 cells after 48 hrs by SRB assay; format: functional; conditions: MKN-74, 48 h; in short: as §1
A549 = test: Growth inhibition of human A549 cells after 48 hrs by SRB assay; format: functional; conditions: A549, 48 h; in short: as §1
MCF7 = test: Growth inhibition of human MCF7 cells after 48 hrs by SRB assay; format: functional; conditions: MCF7, 48 h; in short: as §1
SF-539 = test: Growth inhibition of human SF539 cells after 48 hrs by SRB assay; format: functional; conditions: SF-539, 48 h; in short: as §1
NCI-H226 = test: Growth inhibition of human NCI-H226 cells after 48 hrs by SRB assay; format: functional; conditions: NCI-H226, 48 h; in short: as §1
HCT-116 = test: Growth inhibition of human HCT116 cells after 48 hrs by SRB assay; format: functional; conditions: HCT-116, 48 h; in short: as §1
ACHN = test: Growth inhibition of human ACHN cells after 48 hrs by SRB assay; format: functional; in short: as §1
NCI-H23 = test: Growth inhibition of human NCI-H23 cells after 48 hrs by SRB assay; format: functional; conditions: NCI-H23, 48 h; in short: as §1
DU-145 = test: Growth inhibition of human DU145 cells after 48 hrs by SRB assay; format: functional; conditions: DU-145, 48 h; in short: as §1
SNB-78 = test: Growth inhibition of human SNB78 cells after 48 hrs by SRB assay; format: functional; conditions: SNB-78, 48 h; in short: as §1
SK-OV-3 = test: Growth inhibition of human SKOV3 cells after 48 hrs by SRB assay; format: functional; conditions: SK-OV-3, 48 h; in short: as §1
NCI-H460 = test: Growth inhibition of human NCI-H460 cells after 48 hrs by SRB assay; format: functional; conditions: NCI-H460, 48 h; in short: as §1
OVCAR-4 = test: Growth inhibition of human OVCAR4 cells after 48 hrs by SRB assay; format: functional; conditions: OVCAR-4, 48 h; in short: as §1
HCC 2998 = test: Growth inhibition of human HCC2998 cells after 48 hrs by SRB assay; format: functional; conditions: HCC 2998, 48 h; in short: as §1
OVCAR-3 = test: Growth inhibition of human OVCAR-3 cells after 48 hrs by SRB assay; format: functional; conditions: OVCAR-3, 48 h; in short: as §1
SF-295 = test: Growth inhibition of human SF295 cells after 48 hrs by SRB assay; format: functional; conditions: SF-295, 48 h; in short: as §1
OVCAR-5 = test: Growth inhibition of human OVCAR5 cells after 48 hrs by SRB assay; format: functional; conditions: OVCAR-5, 48 h; in short: as §1
MDA-MB-231 = test: Growth inhibition of human MDA-MB-231 cells after 48 hrs by SRB assay; format: functional; conditions: MDA-MB-231, 48 h; in short: as §1
HCT-15 = test: Growth inhibition of human HCT15 cells after 48 hrs by SRB assay; format: functional; conditions: HCT-15, 48 h; in short: as §1
[4] = Growth inhibition of human BSY1 cells after 48 hrs by SRB assay; format: functional; conditions: BSY-1, 48 h; in short: as §1
DMS-114 = test: Growth inhibition of human DMS114 cells after 48 hrs by SRB assay; format: functional; conditions: DMS-114, 48 h; in short: as §1
[5] = Growth inhibition of human MKN1 cells after 48 hrs by SRB assay; format: functional; conditions: MKN-1, 48 h; in short: as §1
MKN-7 = test: Growth inhibition of human MKN7 cells after 48 hrs by SRB assay; format: functional; conditions: MKN-7, 48 h; in short: as §1
SNB-75 = test: Growth inhibition of human SNB75 cells after 48 hrs by SRB assay; format: functional; conditions: SNB-75, 48 h; in short: as §1
PC-3 = test: Growth inhibition of human PC3 cells after 48 hrs by SRB assay; format: functional; conditions: PC-3, 48 h; in short: as §1
SF-268 = test: Growth inhibition of human SF268 cells after 48 hrs by SRB assay; format: functional; conditions: SF-268, 48 h; in short: as §1
[6] = Growth inhibition of human RXF631L cells after 48 hrs by SRB assay; format: functional; conditions: RXF 631, 48 h; in short: as §1
St-4 = test: Growth inhibition of human St-4 cells after 48 hrs by SRB assay; format: functional; conditions: St-4, 48 h; in short: as §1
MKN-45 = test: Growth inhibition of human MKN45 cells after 48 hrs by SRB assay; format: functional; conditions: MKN-45, 48 h; in short: as §1
DMS-273 = test: Growth inhibition of human DMS273 cells after 48 hrs by SRB assay; format: functional; conditions: DMS-273, 48 h; in short: as §1
MKN-28 = test: Growth inhibition of human MKN28 cells after 48 hrs by SRB assay; format: functional; conditions: MKN-28, 48 h; in short: as §1
HT-29 = test: Growth inhibition of human HT-29 cells after 48 hrs by SRB assay; format: functional; conditions: HT-29, 48 h; in short: as §1
LOX IMVI = test: Growth inhibition of human LOXIMVI cells after 48 hrs by SRB assay; format: functional; in short: as §1
[7] = Growth inhibition of human HBC5 cells after 48 hrs by SRB assay; format: functional; conditions: HBC5, 48 h; in short: as §1
NCI-H522 = test: Growth inhibition of human NCI-H522 cells after 48 hrs by SRB assay; format: functional; conditions: NCI-H522, 48 h; in short: as §1
KM12 = test: Growth inhibition of human KM12 cells after 48 hrs by SRB assay; format: functional; conditions: KM12, 48 h; in short: as §1
U-251 = test: Growth inhibition of human U251 cells after 48 hrs by SRB assay; format: functional; conditions: U-251, 48 h; in short: as §1

With `CC(C)C(=O)CC[C@@H](C)[C@H]1[C@@H](O)C[C@@]2(C)[C@@H]3CC[C@H]4C(C)(C)[C@@H](O[C@@H]5O[C@H](CO)[C@@H](O)[C@H](O)[C@H]5O[C@@H]5O[C@@H](C)[C@H](O)[C@@H](O[C@@H]6O[C@H](CO)[C@@H](O)[C@H](O)[C@H]6O)[C@H]5O)CC[C@@]45C[C@@]35C[C@H](O)[C@]12C` as the compound, how does the inhibition (HL-60 [1]) read?
The inhibition was “inactive”.

With `CC(C)C(=O)CC[C@@H](C)[C@H]1[C@@H](O)C[C@@]2(C)[C@@H]3CC[C@H]4C(C)(C)[C@@H](O[C@@H]5O[C@H](CO[C@@H]6O[C@H](CO)[C@@H](O)[C@H](O)[C@H]6O)[C@@H](O)[C@H](O)[C@H]5O)CC[C@@]45C[C@@]35C[C@H](O)[C@]12C` as the compound, how does the inhibition (HL-60 [1]) read?
The inhibition was “inactive”.

For `CC(C)C(=O)CC[C@@H](C)[C@H]1[C@@H](O)C[C@@]2(C)[C@@H]3CC[C@H]4C(C)(C)[C@@H](O[C@@H]5O[C@H](CO)[C@@H](O)[C@H](O)[C@H]5O[C@@H]5O[C@H](CO)[C@@H](O)[C@H](O[C@@H]6O[C@H](CO)[C@@H](O)[C@H](O)[C@H]6O)[C@H]5O)CC[C@@]45C[C@@]35C[C@H](O)[C@]12C`, which inhibition (HL-60 [1]) is on record?
The inhibition was “inactive”.

For `CC(C)C(=O)CC[C@@H](C)[C@H]1[C@@H](O)C[C@@]2(C)[C@@H]3CC[C@H]4C(C)(C)[C@@H](O[C@@H]5O[C@H](CO)[C@@H](O)[C@H](O)[C@H]5O[C@@H]5O[C@H](CO)[C@@H](O)[C@H](O)[C@H]5O)CC[C@@]45C[C@@]35C[C@H](O)[C@]12C`, which inhibition (HL-60 [1]) is on record?
Its inhibition is “inactive”.

Which GI50 (OVCAR-8) does the source give for `CC(C)C(=O)CC[C@@H](C)[C@H]1[C@@H](O)C[C@@]2(C)[C@@H]3CC[C@H]4C(C)(C)[C@@H](O)CC[C@@]45C[C@@]35C[C@H](O)[C@]12C` here?
Its GI50 is 1550 nM.

What about the GI50 [2] of the same compound?
Its GI50 is 3160 nM.

What about the pIC50 (HL-60 [3]) of the same compound?
The pIC50 was 5.74.

What about the GI50 (MKN-74) of the same compound?
The GI50 was 2190 nM.

What about the GI50 (A549) of the same compound?
The GI50 was 2690 nM.

And the GI50 (MCF7)?
The GI50 was 3800 nM.

What about the GI50 (SF-539) of the same compound?
The GI50 was 2140 nM.

What about the GI50 (NCI-H226) of the same compound?
The GI50 was 2750 nM.

And the GI50 (HCT-116)?
The GI50 was 2400 nM.

And the GI50 (ACHN)?
Its GI50 is 2000 nM.

And the GI50 (NCI-H23)?
Its GI50 is 3090 nM.

What about the GI50 (DU-145) of the same compound?
Its GI50 is 2090 nM.

What about the GI50 (SNB-78) of the same compound?
Its GI50 is 5010 nM.

What about the GI50 (SK-OV-3) of the same compound?
The GI50 was 4790 nM.

What about the GI50 (NCI-H460) of the same compound?
The GI50 was 2240 nM.

What about the GI50 (OVCAR-4) of the same compound?
The GI50 was 2400 nM.

What about the GI50 (HCC 2998) of the same compound?
The GI50 was 16600 nM.

What about the GI50 (OVCAR-3) of the same compound?
Its GI50 is 3240 nM.

What about the GI50 (SF-295) of the same compound?
The GI50 was 2090 nM.

What about the GI50 (OVCAR-5) of the same compound?
Its GI50 is 4790 nM.

What about the GI50 (MDA-MB-231) of the same compound?
Its GI50 is 2000 nM.

And the GI50 (HCT-15)?
Its GI50 is 3470 nM.

And the GI50 [4]?
Its GI50 is 1950 nM.

And the GI50 (DMS-114)?
Its GI50 is 1780 nM.

And the GI50 [5]?
Its GI50 is 2570 nM.

What about the GI50 (MKN-7) of the same compound?
Its GI50 is 1910 nM.

And the GI50 (SNB-75)?
Its GI50 is 3800 nM.

And the GI50 (PC-3)?
The GI50 was 14800 nM.

What about the GI50 (SF-268) of the same compound?
Its GI50 is 1380 nM.

What about the GI50 [6] of the same compound?
Its GI50 is 1780 nM.

And the GI50 (St-4)?
Its GI50 is 2750 nM.

What about the GI50 (MKN-45) of the same compound?
The GI50 was 64600 nM.

What about the GI50 (DMS-273) of the same compound?
The GI50 was 2090 nM.

What about the GI50 (MKN-28) of the same compound?
Its GI50 is 2040 nM.

What about the GI50 (HT-29) of the same compound?
Its GI50 is 3310 nM.

And the GI50 (LOX IMVI)?
Its GI50 is 1550 nM.

And the GI50 [7]?
The GI50 was 2880 nM.

What about the GI50 (NCI-H522) of the same compound?
The GI50 was 2880 nM.

And the GI50 (KM12)?
Its GI50 is 6170 nM.

And the GI50 (U-251)?
Its GI50 is 2190 nM.

Which inhibition (HL-60 [1]) does the source give for `CC(C)C(=O)CC[C@@H](C)[C@H]1[C@@H](O)C[C@@]2(C)[C@@H]3CC[C@H]4C(C)(C)[C@@H](O[C@@H]5O[C@H](CO)[C@@H](O)[C@H](O)[C@H]5O[C@@H]5O[C@@H](C)[C@H](O)[C@@H](O)[C@H]5O)CC[C@@]45C[C@@]35C[C@H](O)[C@]12C` here?
Its inhibition is “inactive”.

With `CC(C)C(=O)CC[C@@H](C)[C@H]1[C@@H](O)C[C@@]2(C)[C@@H]3CC[C@H]4C(C)(C)[C@@H](O[C@@H]5O[C@H](CO)[C@@H](O)[C@H](O)[C@H]5O)CC[C@@]45C[C@@]35C[C@H](O)[C@]12C` as the compound, how does the pIC50 (HL-60 [3]) read?
Its pIC50 is 5.05.
